Activity calls are given as the source filed them. No cut-off for these calls is given here.
How the values were obtained:
[1] = molecular target: T1, Homeobox protein SIX1 (Homo sapiens) (UniProt Q15475); test: Potency index, ratio for inhibition activity of apigenin to test compound for inhibition of SIX1 in human CaSki cells after 48 hrs by Western blot analysis; assay type: cell-based; conditions: Ca-Ski
T1 sequence (whole entry): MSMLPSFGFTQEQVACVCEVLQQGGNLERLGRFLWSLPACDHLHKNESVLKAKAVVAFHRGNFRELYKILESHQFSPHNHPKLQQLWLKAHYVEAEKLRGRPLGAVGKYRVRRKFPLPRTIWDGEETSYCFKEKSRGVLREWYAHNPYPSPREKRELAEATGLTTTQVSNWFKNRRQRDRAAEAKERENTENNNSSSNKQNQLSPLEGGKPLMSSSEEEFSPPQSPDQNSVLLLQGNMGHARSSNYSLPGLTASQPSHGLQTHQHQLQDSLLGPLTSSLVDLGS
In short: (§1)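 Cells plated at 1 × 10^6 per 100 mm dish and treated next day for 48 h with test compound (2 or 4 μM) or apigenin (10, 20 or 40 μM). RIPA lysates with protease inhibitors; equal protein loaded for SDS-PAGE, then PVDF transfer. Blocked in 5% milk/TBST (3% BSA for CK2α); anti-SIX1 or anti-CK2α 1:500, HRP secondary 1:2000; chemiluminescent detection.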

[2] = molecular target: T1, Homeobox protein SIX1 (Homo sapiens); test: Inhibition of SIX1 in human SiHa cells at 2 to 4 uM after 48 hrs by Western blot analysis; assay type: cell-based
In short: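 SiHa cells in DMEM with 10% FBS were seeded at 1 × 10^6 per 100 mm dish and treated the next day at 2 or 4 μM for 48 h. Lysis was in RIPA buffer with protease inhibitors. Equal protein was run on SDS-PAGE and transferred to PVDF, blocked in 5% milk/TBST, probed with anti-SIX1 (1:500) then HRP secondary (1:2000), and detected by chemiluminescence.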

C-33-A [3] = test: Cell cycle arrest in human C33A cells assessed as accumulation at G2/M phase at 4 uM after 72 hrs by propidium iodide staining based flow cytometric analysis (reference value: 25.2%); assay type: functional
In short: (§2)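 Cells in DMEM/10% FBS at 37 °C, 5% CO2 were given 4 μM for 24, 48 or 72 h, with DMSO as control. After trypsinization they were fixed in chilled 70% ethanol on ice for 30 min, treated with RNase A (1 mg/mL) for 30 min at room temperature, and stained with PI (20 μg/mL). At least 10 000 events were read by flow cytometry to give sub-G1, G0/G1, S and G2/M fractions; mean ± SEM.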

C-33-A [4] = test: Induction of apoptosis in human C33A cells assessed as apoptotic cells at 4 uM after 48 hrs by Annexin V-FITC/PI double staining based flow cytometric analysis (reference value: 17.3%); assay type: functional
C-33-A [5] = test: Cell cycle arrest in human C33A cells assessed as increase in p21 protein expression at 2 to 4 uM after 48 hr by Western lot analysis; assay type: functional, cell-based
In short: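 Western blot. 1 × 10^6 cells were seeded per 100 mm dish and exposed the next day to 2 or 4 μM for 48 h. Cells were trypsinized and lysed in RIPA buffer with protease inhibitors. Equal protein was run on SDS-PAGE and transferred to PVDF, which was blocked in 5% milk/TBST. Anti-p53 and anti-p21 (also GAPDH) were used at 1:500 and HRP secondary at 1:2000; chemiluminescent detection.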

SiHa [6] = test: Induction of apoptosis in human SiHa cells assessed as apoptotic cells at 4 uM after 48 hrs by Annexin V-FITC/PI double staining based flow cytometric analysis (reference value: 6.4%); assay type: functional
[7] = molecular target: Casein kinase II subunit alpha (Homo sapiens) (UniProt P68400); test: Potency index, ratio for inhibition activity of apigenin to test compound for inhibition of CK2alpha in human C33A cells after 48 hrs by Western blot analysis; assay type: cell-based; conditions: C-33-A; in short: as §1
Casein kinase II subunit alpha (Homo sapiens), sequence (P68400 whole entry, looked up): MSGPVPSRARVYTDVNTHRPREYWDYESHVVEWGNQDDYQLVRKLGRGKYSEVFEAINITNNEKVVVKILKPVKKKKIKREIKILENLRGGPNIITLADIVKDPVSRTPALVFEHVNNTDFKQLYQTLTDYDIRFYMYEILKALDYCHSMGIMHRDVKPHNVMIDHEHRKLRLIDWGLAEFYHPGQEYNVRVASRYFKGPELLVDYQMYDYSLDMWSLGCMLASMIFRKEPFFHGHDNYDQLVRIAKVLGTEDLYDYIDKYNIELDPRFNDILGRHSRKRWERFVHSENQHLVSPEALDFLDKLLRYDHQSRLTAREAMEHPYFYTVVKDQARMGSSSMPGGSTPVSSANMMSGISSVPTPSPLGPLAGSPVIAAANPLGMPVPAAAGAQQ

C-33-A [8] = test: Cell cycle arrest in human C33A cells assessed as accumulation at Sub G1 phase at 4 uM after 24 hrs by propidium iodide staining based flow cytometric analysis (reference value: 0.7%); assay type: functional; in short: as §2
Ca-Ski [9] = test: Induction of apoptosis in human CaSki cells assessed as late apoptotic cells at 4 uM after 48 hrs by Annexin V-FITC/PI double staining based flow cytometric analysis (reference value: 9.1%); assay type: functional
[10] = molecular target: T1, Homeobox protein SIX1 (Homo sapiens); test: Inhibition of SIX1 in human HeLa cells at 2 to 4 uM after 48 hrs by Western blot analysis; assay type: cell-based
In short: (§3)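 Cells were seeded at 1 × 10^6 per 100 mm dish and treated next day with 2 or 4 μM for 48 h. They were trypsinised, PBS-washed and lysed in RIPA with protease inhibitors. Equal protein was run on SDS-PAGE and transferred to PVDF. Primary antibodies were used at 1:500, with BSA 3% for blocking and antibodies for CK2α, Rb and pRb, otherwise 5% milk in TBST. HRP secondary at 1:2000, chemiluminescence detection.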

[11] = molecular target: T2, Protein E7 (Human papillomavirus 16) (UniProt P03129); test: Inhibition of Human papillomavirus type16 derived E7 in human CaSki cells assessed as decrease in phosphorylation of Rb at 2 to 4 uM after 48 hrs by Western blot analysis; assay type: cell-based; conditions: Ca-Ski; in short: as §3
T2 sequence (whole entry): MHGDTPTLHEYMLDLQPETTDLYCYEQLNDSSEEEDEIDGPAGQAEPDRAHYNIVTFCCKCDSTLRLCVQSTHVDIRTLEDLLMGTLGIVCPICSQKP

Ca-Ski [12] = test: Cell cycle arrest in human CaSki cells assessed as increase in accumulation at G0/G1 phase at 4 uM incubated for 24 hrs by propidium iodide staining based flow cytometric analysis; assay type: functional; in short: as §2
[13] = molecular target: Casein kinase II subunit alpha (Homo sapiens) (UniProt P68400); test: Inhibition of CK2alpha in human SiHa cells at 2 to 4 uM after 48 hrs by Western blot analysis; assay type: cell-based; in short: as §3
[14] = molecular target: T1, Homeobox protein SIX1 (Homo sapiens); test: Potency index, ratio for inhibition activity of apigenin to test compound for inhibition of SIX1 in human SiHa cells after 48 hrs by Western blot analysis; assay type: cell-based; in short: as §1
Ca-Ski [15] = test: Antiproliferative activity against human CaSki cells assessed as reduction in cell viability after 48 hrs by CellTiter-Glo assay; assay type: functional, cell-based
In short: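 ATP-based luminescent viability readout. Cells were grown in DMEM with 10% FBS, 2 mM L-glutamine and penicillin-streptomycin at 37 °C, 5% CO2. 2 × 10^4 cells/well were seeded, then exposed the next day to 0–40 μM for 24, 48 or 72 h. % viability = 100 × treated/control. IC50 was fitted from a sigmoid dose-response curve. Run at least three times in quadruplicate; mean ± SEM.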

Ca-Ski [16] = test: Induction of apoptosis in human CaSki cells assessed as early apoptotic cells at 4 uM after 24 hrs by Annexin V-FITC/PI double staining based flow cytometric analysis (reference value: 12.2%); assay type: functional
Ca-Ski [17] = test: Cell cycle arrest in human CaSki cells assessed as increase in accumulation at G0/G1 phase at 4 uM incubated for 48 hrs by propidium iodide staining based flow cytometric analysis; assay type: functional; in short: as §2
[18] = molecular target: Casein kinase II subunit alpha (Homo sapiens) (UniProt P68400); test: Inhibition of CK2alpha in human C33A cells at 2 to 4 uM after 48 hrs by Western blot analysis; assay type: cell-based; conditions: C-33-A; in short: as §3
SiHa [19] = test: Cell cycle arrest in human SiHa cells assessed as accumulation at G2/M phase at 4 uM after 24 hrs by propidium iodide staining based flow cytometric analysis (reference value: 17%); assay type: functional; in short: as §2
Ca-Ski [20] = test: Cell cycle arrest in human CaSki cells assessed as accumulation at G2/M phase at 4 uM after 24 hrs by propidium iodide staining based flow cytometric analysis (reference value: 27.4%); assay type: functional; in short: as §2

SMILES: O[C@]12C=C(c3nccc4c3[nH]c3ccccc34)[C@@H]3CCN(CCCC/C=C\CC1)C[C@@]31C[C@@H]3/C=C\CCCCN3[C@H]12 [MANZAMINE A]
- Ratio [1]: 10
- inhibition [2]: Active
- Activity (C-33-A [3]): 19.3%
- Activity (C-33-A [4]): 36.5%
- Activity (C-33-A [5]): inactive
- Activity (SiHa [6]): 33.6%
- Ratio [7]: 10
- Activity (C-33-A [8]): 1.8%
- Activity (Ca-Ski [9]): 7.8%
- inhibition [10]: Active
- inhibition [11]: Active
- fold change (FC) (Ca-Ski [12]): 1.4
- inhibition [13]: Active
- Ratio [14]: 10
- IC50 (Ca-Ski [15]): 19.9 µM
- Activity (Ca-Ski [16]): 16.9%
- fold change (FC) (Ca-Ski [17]): 1.5
- inhibition [18]: Active
- Activity (SiHa [19]): 9.2%
- Activity (Ca-Ski [20]): 15.2%
